FN deposit inh: fibronectin deposition inhibition; AH1F fibroblasts, Alexa488-fibronectin deposition fluorescence, overnight; actives 0.086% (n = 350,000); inhibition, % at 12.6 µM;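 active means mean inhibition across replicates of 30% or more, regardless of how many single replicates reach that level; inconclusive means mean under 30% yet at least half of replicates reach 30%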;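 further: positive control wells lacked labelled fibronectin entirely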
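Assay system: AH1F fibroblasts assembling fluorescent fibronectin matrix; Amount: 10000 AH1F cells per well; Buffer or medium: DMEM, 2% serum; Probe or stimulus: Alexa488-fibronectin, 24 nM final in well; Doses: single compound dose, delivered by pin transfer; Incubation: 1 h adhesion, overnight exposure; Measured by: fluorescence 485/525 nm; Read-out: fibronectin deposition inhibition.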
SIRT5 block: blocks human SIRT5 desuccinylation of peptide. inhibition, % at 15 µM. AID 652115. Q9NXA8. Purified SirT5, succinyl-peptide AMC, trypsin-coupled fluorescence. actives 1.1% (n = 330,000); in the data active means inhibition above about 15%; inconclusive means no clear call, values can overlap the other calls
Target sequence (Q9NXA8 whole entry, looked up): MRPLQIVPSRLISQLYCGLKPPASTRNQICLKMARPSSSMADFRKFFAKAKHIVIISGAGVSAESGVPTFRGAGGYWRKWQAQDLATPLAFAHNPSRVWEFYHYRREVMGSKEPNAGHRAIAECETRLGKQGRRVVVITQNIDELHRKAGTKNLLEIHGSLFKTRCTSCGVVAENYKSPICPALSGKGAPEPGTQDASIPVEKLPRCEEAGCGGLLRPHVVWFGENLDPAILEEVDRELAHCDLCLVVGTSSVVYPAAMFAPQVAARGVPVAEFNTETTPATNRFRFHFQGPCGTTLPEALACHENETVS
E-sel inducer: induces E-selectin expression in human endothelial cells; HUVEC E-selectin immunofluorescence imaging; normalized: neutral wells 0, TNF-alpha wells 100; activation, % at 7.58 µM; actives 0.37% (n = 260,000); AID 686992;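 active means mean E-selectin-positive cell signal at least 10% of the positive control, reached in at least 60% of replicates, without over 20% cell loss; inconclusive means no rule given, readout overlaps actives, possibly toxicity-flagged; inactive means the rest, including those meeting only one limit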
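Test system: HUVEC | Signal: Immunofluorescence imaging | Read-out: Percent E-selectin-positive cells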
FGF22 binding: binders of recombinant human FGF22 by thermal shift; AID 651658; Q9HCT0; SYPRO orange fluorescence; percent of sucrose octasulfate shift, DMSO zero; activity (Tm shift, normalised), % at 9.99 µM; actives 1.5% (n = 340,000);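 active means mean Tm shift, scaled 0 neutral to 100 positive control, at about 1.3% or above, every replicate too, limit read from the data; inconclusive means no clear call, values can overlap the other calls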
Target sequence (Q9HCT0 whole entry, looked up): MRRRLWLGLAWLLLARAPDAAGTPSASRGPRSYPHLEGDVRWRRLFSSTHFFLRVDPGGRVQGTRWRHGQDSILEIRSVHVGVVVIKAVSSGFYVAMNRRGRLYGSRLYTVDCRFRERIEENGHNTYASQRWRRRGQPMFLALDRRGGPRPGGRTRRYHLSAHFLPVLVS
Ecoli rRNA inh: inhibitors of bacterial rRNA selective over humanized ribosomes; E. coli WT GFP vs humanized-ribosome RFP mutants, fluorescence, 24 h; hits give low values; DMSO median 0, no signal -100; GFP signal change (wild-type ribosome), % (concentration not given with the values); actives 1.6% (n = 350,000); AID 720706;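 active means significant combined selectivity score with lowered wild-type GFP, culture density cut under 30%, mutant RFP and density less affected; inactive means any of these conditions unmet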
C2C12 statin: protects C2C12 myotubes from simvastatin toxicity; actives 0.78% (n = 330,000); ATP luminescence, 48 h; scaled: DMSO 0, geranylgeraniol control 100; AID 602340; rescue of ATP level, % at 7.49 µM;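 active means mean ATP rescue above about 67%, or every replicate alone reaching that limit, limit read from the data, passing the limit was not always enough; inconclusive means no clear call, values can overlap the other calls; inactive means mean under the limit and some replicate under it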;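 further: myotubes were challenged with 10 µM simvastatin during compound exposure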
AID977621: wild-type E. coli growth inhibition versus H69 humanized strain – H69 mutant RFP, wild-type GFP, cherry-pick, dose response | 1,900 tested, under 10 active | activity change, negative = inhibition at 50 µM | shares compounds with Ecoli rRNA inh | fluorescence, 24 h;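 active means Wild-type ribosome reporter drop at least double the humanized mutant ribosome reporter drop, growth loss under a set limit; inconclusive means no clear call, values can overlap the other calls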;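 further: wild-type GFP and H69 mutant RFP strains grown together 50/50 in each well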
AID977628: growth of wild-type and h24-humanized E. coli strains – h24 mutant RFP vs wild-type GFP, cherry-pick, dose response. shares compounds with Ecoli rRNA inh. E. coli WT GFP strain growth, fluorescence, 24 h. activity change, negative = inhibition at 50 µM. 1,900 tested, under 10 active. AID 977628;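 active means compound lowering the normal-ribosome reporter at least twice as much as the humanized-ribosome reporter, growth loss under a set limit; inconclusive means no clear call, values can overlap the other calls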;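 further: wild-type GFP and h24 humanized RFP strains co-cultured 1 to 1 per well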
The depositor's hits bear a star; ? = inconclusive; / = no result shown; ! = a repeat was not active. This is a sample that favours compounds with a hit; in the whole collection about 4% have one here.

SMILES | FN deposit inh | SIRT5 block | E-sel inducer | FGF22 binding | Ecoli rRNA inh | C2C12 statin | AID977621 | AID977628
CN(C)CC(=O)Nc1ccc2c(c1)[C@@H]1C[C@@H](CC(=O)NCC3CC3)O[C@H](CO)[C@@H]1O2 | 9 | 2 | 0 | 0 | 10 | -13 | / | /
Cc1ccc(NC(=O)C2CCCN(c3ncnc4c3nc3n4CCCCC3)C2)cc1Cl (stereo not given) | -6 | 4 | / | 0 | -18* | -8 | -0.089 | ?
C[C@@H]1CN([C@H](C)CO)C(=O)c2cc(NS(=O)(=O)c3ccc(F)cc3)ccc2O[C@H]1CN(C)CC1CC1 | -5 | 10 | 0 | -1 | 3 | 6 | / | /
Cc1ccc(S(=O)(=O)N(C)C[C@H]2Oc3ccc(NC(=O)c4ccncc4)cc3CC(=O)N([C@H](C)CO)C[C@H]2C)cc1 | / | -1 | 0 | 0 | 2 | 6 | / | /
CN(CC(=O)NCCCc1ccccc1)Cc1ccc(Br)cc1 | -6 | -1 | 0 | 0 | -25 | 12 | / | /
Cc1cc(C)cc(N=c2c([N+](=O)[O-])nn(-c3ccc4c(c3)OCCO4)n2O)c1 | 1 | -1 | / | 0 | 0 | -15 | / | /
COC(=O)CC1COc2ccccc2N1C(=O)c1ccc(Br)cc1 (stereo not given) | -1 | 0 | 3 | 0 | -25* | -4 | -1.5 | 2.9
C[C@H]1CN([C@@H](C)CO)C(=O)c2cccc(NS(=O)(=O)c3ccc(Cl)cc3)c2O[C@@H]1CN(C)C(=O)Nc1cccc2ccccc12 | / | -1 | 0 | 0 | -1 | / | / | /
O=C(c1ccccn1)N1CC[C@@H]2[C@H]1c1cc(C#Cc3ccccc3)ccc1N[C@@H]2CO | 6 | 0 | 2 | 0 | -21 | 14 | / | /
COc1ccccc1C1C(C(=O)NCc2ccccc2)=C(C)Nc2ncnn21 (stereo not given) | -3 | / | 7 | / | / | / | / | /
Cc1ccc(CNC(=O)COC(=O)Cn2nc(C)c([N+](=O)[O-])c2C)cc1 | 5 | 0 | / | 0 | 9 | 3 | / | /
C[C@@H]1CN([C@@H](C)CO)S(=O)(=O)c2ccc(Br)cc2O[C@H]1CN(C)C(=O)c1ccccc1 | 0 | -2 | 5 | 0 | -18*! | -7 | 5.3 | -5
COc1ccc(C(=O)Nc2cccc3ccccc23)cc1 | 1 | -4 | 0 | 0 | -19* | 33 | -11 | -12
O=C(NCC[C@@H]1CC[C@H](NC(=O)c2cccnc2)[C@@H](CO)O1)Nc1ccc(F)cc1 | / | -1 | 1 | -1 | 1 | 2 | / | /
Cc1cc(=O)oc2c3c(cc(OCC(=O)N[C@@H](C)C(=O)O)c12)OC(C)(C)CC3 | 4 | -39 | 0 | 0 | 2 | -4 | / | /
CN1C(=O)c2cccc3c(N(C)C)ccc(c23)C1=O | 4 | -2 | / | / | 20 | 2 | / | /
C[C@H]1CCCCO[C@H](CN(C)C)[C@@H](C)CN([C@@H](C)CO)C(=O)c2cc(NC(=O)Nc3cccc4ccccc34)ccc2O1 | / | 5 | 0 | 0 | 0 | -7 | -9.3 | ?
C[C@@H](NC(=O)C[C@H]1C=C[C@H](NC(=O)CN2CCOCC2)[C@H](CO)O1)c1ccccc1 | -33 | 1 | 0 | 0 | 7 | -13 | / | /
O=C(NCC[C@H]1CC[C@H](NC(=O)c2cccnc2)[C@H](CO)O1)Nc1ccc(Cl)cc1 | / | -1 | 0 | 0 | -56 | -6 | / | /
COCC(=O)Nc1ccc2c(c1)OC[C@H](C)N(C(=O)NC(C)C)C[C@H](C)[C@H](OC)CN(C)C2=O | -2 | 0 | 0 | 0 | 1 | -1 | / | /
C=CCN(c1ccccc1)S(=O)(=O)c1ccc(Cl)c(C(=O)OCC(=O)NCCCN2CCCC2=O)c1 | 4 | -2 | 8 | 0 | -23* | -3 | 1.1 | /
CO[C@@H]1CC[C@@H]2CCOc3c(C#N)cccc3C(=O)N(C)[C@@H](C)C(=O)N(C)C[C@H]1O2 | -2 | -3 | 0 | 0 | 2 | 4 | / | /
CN(C)CCCNC(=O)[C@H]1[C@H](CO)[C@H]2Cn3c(ccc(-c4ccccc4)c3=O)[C@@H]1N2C | / | -5 | 0 | 0 | 2 | -3 | / | /
CCCNC(=O)N1CC2(CN(CC3CC3)C2)c2c(n(C)c3cc(OC)ccc23)[C@H]1CO | / | 4 | 0 | 0 | 1 | / | / | /
C[C@@H]1CN([C@H](C)CO)C(=O)c2cccc(NC(=O)c3nc4ccccc4s3)c2O[C@@H]1CN(C)Cc1ccncc1 | / | -3 | / | 0 | -8 | 5 | / | /
SMILES | FN deposit inh | SIRT5 block | E-sel inducer | FGF22 binding | Ecoli rRNA inh | C2C12 statin | AID977621 | AID977628
COC(=O)C1CCN(C(=O)c2ccc(OC)c(S(=O)(=O)N3CCCc4ccccc43)c2)CC1 | 1 | / | 0 | 0 | -14* | 4 | -8.4 | ?
C[C@H](CO)N1C[C@H](C)[C@H](CN(C)C(=O)Nc2ccc(F)cc2)Oc2c(NC(=O)Nc3ccccc3)cccc2C1=O | / | 3 | 0 | 0 | -23* | -24 | -8.6 | ?
COC(=O)C1=CN(CC2CCCO2)C=C(C(=O)OC)C1c1ccsc1 (stereo not given) | 4 | / | / | / | / | 7 | / | /
CNC(=O)C[C@@H]1CC[C@H]2[C@H](COc3ccc(NC(=O)NCc4ccccc4)cc3C(=O)N2C)O1 | -7 | / | 0 | 1 | 1 | 5 | / | /
CN1CCN(C(=O)C[C@@H]2CC[C@H]3[C@@H](COC[C@H](O)CN3Cc3cccc(Cl)c3)O2)CC1 | -9 | -4 | 0 | 0 | -1 | 2 | / | /
C[C@@H](NC(=O)C[C@@H]1CC[C@H](NC(=O)C2CC2)[C@H](CO)O1)c1ccccc1 | -12 | 0 | 0 | 0 | 2 | -3 | / | /
O=C(NC1CCCCC1)C(c1cccc2ccccc12)n1c(=O)c(-c2ccco2)nc2ccccc21 (stereo not given) | -18 | -4 | 1 | 0 | -23* | / | -17 | -9.7
